Values after ≈ are worked out from the molar mass of the structure shown.
Assays:
Format in all cases: functional
Candida albicans = assay: Antifungal activity against Candida albicans clinical isolate after 24 hrs by sabouraud dextrose broth based microdilution method
Procedure, shortened: (§1)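 Clinical isolates identified by conventional methods and subcultured for purity. Broth microdilution per NCCLS in Sabouraud dextrose broth; compounds dissolved in DMSO and serially diluted; inoculum 10^3/mL. Controls: fungi without compound, medium only. Incubated 24 h at 37 °C. MIC is the lowest concentration with complete growth inhibition by unaided eye. Values are geometric means over isolates per species.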

Candida parapsilosis = assay: Antifungal activity against Candida parapsilosis clinical isolate after 24 hrs by sabouraud dextrose broth based microdilution method; conditions: Lodderomyces parapsilosis; procedure, shortened: as §1
Pichia kudriavzevii = assay: Antifungal activity against Candida krusei clinical isolate after 24 hrs by sabouraud dextrose broth based microdilution method; procedure, shortened: as §1
Klebsiella oxytoca = assay: Antibacterial activity against Klebsiella oxytoca after 18 to 22 hrs by broth microdilution method
Procedure, shortened: (§2)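 Broth microdilution per NCCLS in Mueller-Hinton II broth; isolates subcultured for purity. Compounds dissolved in DMSO, serial dilutions 256 to 0.5 µg/mL; inoculum 10^5/mL. Controls: organism without compound, medium only. Incubation 18 to 22 h at 35 °C. MIC is the lowest concentration giving complete growth inhibition, read by unaided eye.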

Candida tropicalis = assay: Antifungal activity against Candida tropicalis clinical isolate after 24 hrs by sabouraud dextrose broth based microdilution method; procedure, shortened: as §1
Staphylococcus aureus = assay: Antibacterial activity against Staphylococcus aureus after 18 to 22 hrs by broth microdilution method; procedure, shortened: as §2
Staphylococcus warneri = assay: Antibacterial activity against Staphylococcus warneri after 18 to 22 hrs by broth microdilution method; procedure, shortened: as §2
[Candida] sake = Antifungal activity against Candida sake clinical isolate after 24 hrs by sabouraud dextrose broth based microdilution method; conditions: Fermentozyma sake; procedure, shortened: as §1
[1] = test system: Staphylococcus haemolyticus; assay: Antibacterial activity against Staphylococcus haemolyticus after 18 to 22 hrs by broth microdilution method; procedure, shortened: as §2
Enterococcus faecalis = assay: Antibacterial activity against […] faecalis after 18 to 22 hrs by broth microdilution method; procedure, shortened: as §2
Nakaseomyces glabratus = assay: Antifungal activity against Candida glabrata clinical isolate after 24 hrs by sabouraud dextrose broth based microdilution method; procedure, shortened: as §1
Enterobacter sp. = assay: Antibacterial activity against Enterobacter sp. after 18 to 22 hrs by broth microdilution method; procedure, shortened: as §2
Escherichia coli = assay: Antibacterial activity against Escherichia coli at after 18 to 22 hrs by broth microdilution method; procedure, shortened: as §2
Proteus mirabilis = assay: Antibacterial activity against Proteus mirabilis after 18 to 22 hrs by broth microdilution method; procedure, shortened: as §2

O=C1CS/C(=N\N=C\c2ccc3c(c2)OCO3)N1Cc1cccc2ccccc12
MIC (Candida albicans): 8 µg/mL (≈ 19.8 µM)
MIC (Candida parapsilosis): 16 µg/mL (≈ 39.7 µM)
MIC (Pichia kudriavzevii): 8 µg/mL (≈ 19.8 µM)
MIC (Klebsiella oxytoca): > 256 µg/mL
MIC (Candida tropicalis): 16 µg/mL (≈ 39.7 µM)
MIC (Staphylococcus aureus): > 256 µg/mL
MIC (Staphylococcus warneri): > 256 µg/mL
MIC ([Candida] sake): 8 µg/mL (≈ 19.8 µM)
MIC [1]: > 256 µg/mL
MIC (Enterococcus faecalis): > 256 µg/mL
MIC (Nakaseomyces glabratus): 4 µg/mL (≈ 9.91 µM)
MIC (Enterobacter sp.): > 256 µg/mL
MIC (Escherichia coli): > 256 µg/mL
MIC (Proteus mirabilis): > 256 µg/mL

O=C1CS/C(=N\N=C2CCCCCCC2)N1Cc1ccc([N+](=O)[O-])cc1
MIC (Candida albicans): 4 µg/mL (≈ 10.7 µM)
MIC (Candida parapsilosis): 16 µg/mL (≈ 42.7 µM)
MIC (Pichia kudriavzevii): 16 µg/mL (≈ 42.7 µM)
MIC (Klebsiella oxytoca): > 256 µg/mL
MIC (Candida tropicalis): 8 µg/mL (≈ 21.4 µM)
MIC (Staphylococcus aureus): > 256 µg/mL
MIC (Staphylococcus warneri): > 256 µg/mL
MIC ([Candida] sake): 16 µg/mL (≈ 42.7 µM)
MIC [1]: > 256 µg/mL
MIC (Enterococcus faecalis): > 256 µg/mL
MIC (Nakaseomyces glabratus): 16 µg/mL (≈ 42.7 µM)
MIC (Enterobacter sp.): > 256 µg/mL
MIC (Escherichia coli): > 256 µg/mL
MIC (Proteus mirabilis): > 256 µg/mL

C/C(=N\N=C1/SCC(=O)N1Cc1cccc2ccccc12)c1ccco1
MIC (Candida albicans): 32 µg/mL (≈ 88 µM)
MIC (Candida parapsilosis): 4 µg/mL (≈ 11 µM)
MIC (Pichia kudriavzevii): 4 µg/mL (≈ 11 µM)
MIC (Klebsiella oxytoca): > 256 µg/mL
MIC (Candida tropicalis): 128 µg/mL (≈ 352 µM)
MIC (Staphylococcus aureus): > 256 µg/mL
MIC (Staphylococcus warneri): > 256 µg/mL
MIC ([Candida] sake): 4 µg/mL (≈ 11 µM)
MIC [1]: > 256 µg/mL
MIC (Enterococcus faecalis): > 256 µg/mL
MIC (Nakaseomyces glabratus): 32 µg/mL (≈ 88 µM)
MIC (Enterobacter sp.): > 256 µg/mL
MIC (Escherichia coli): > 256 µg/mL
MIC (Proteus mirabilis): > 256 µg/mL

O=C1CS/C(=N\N=C\c2ccc3c(c2)OCO3)N1Cc1ccc([N+](=O)[O-])cc1
MIC (Candida albicans): 256 µg/mL (≈ 643 µM)
MIC (Candida parapsilosis): 16 µg/mL (≈ 40.2 µM)
MIC (Pichia kudriavzevii): 8 µg/mL (≈ 20.1 µM)
MIC (Klebsiella oxytoca): > 256 µg/mL
MIC (Candida tropicalis): 16 µg/mL (≈ 40.2 µM)
MIC (Staphylococcus aureus): > 256 µg/mL
MIC (Staphylococcus warneri): > 256 µg/mL
MIC ([Candida] sake): 16 µg/mL (≈ 40.2 µM)
MIC [1]: > 256 µg/mL
MIC (Enterococcus faecalis): > 256 µg/mL
MIC (Nakaseomyces glabratus): 32 µg/mL (≈ 80.3 µM)
MIC (Enterobacter sp.): > 256 µg/mL
MIC (Escherichia coli): > 256 µg/mL
MIC (Proteus mirabilis): > 256 µg/mL

O=C1CS/C(=N\N=C\c2cccc3ccccc23)N1Cc1ccc([N+](=O)[O-])cc1
MIC (Candida albicans): 256 µg/mL (≈ 633 µM)
MIC (Candida parapsilosis): 8 µg/mL (≈ 19.8 µM)
MIC (Pichia kudriavzevii): 8 µg/mL (≈ 19.8 µM)
MIC (Klebsiella oxytoca): > 256 µg/mL
MIC (Candida tropicalis): 16 µg/mL (≈ 39.6 µM)
MIC (Staphylococcus aureus): > 256 µg/mL
MIC (Staphylococcus warneri): > 256 µg/mL
MIC ([Candida] sake): 8 µg/mL (≈ 19.8 µM)
MIC [1]: > 256 µg/mL
MIC (Enterococcus faecalis): > 256 µg/mL
MIC (Nakaseomyces glabratus): 64 µg/mL (≈ 158 µM)
MIC (Enterobacter sp.): > 256 µg/mL
MIC (Escherichia coli): > 256 µg/mL
MIC (Proteus mirabilis): > 256 µg/mL

C/C(=N\N=C1/SCC(=O)N1CN1C(=O)c2ccccc2C1=O)c1ccccc1
MIC (Candida albicans): 2 µg/mL (≈ 5.1 µM)
MIC (Candida parapsilosis): 8 µg/mL (≈ 20.4 µM)
MIC (Pichia kudriavzevii): 8 µg/mL (≈ 20.4 µM)
MIC (Klebsiella oxytoca): > 256 µg/mL
MIC (Candida tropicalis): 8 µg/mL (≈ 20.4 µM)
MIC (Staphylococcus aureus): > 256 µg/mL
MIC (Staphylococcus warneri): > 256 µg/mL
MIC ([Candida] sake): 8 µg/mL (≈ 20.4 µM)
MIC [1]: > 256 µg/mL
MIC (Enterococcus faecalis): > 256 µg/mL
MIC (Nakaseomyces glabratus): 8 µg/mL (≈ 20.4 µM)
MIC (Enterobacter sp.): > 256 µg/mL
MIC (Escherichia coli): > 256 µg/mL
MIC (Proteus mirabilis): > 256 µg/mL

CC/C(C)=N/N=C1\SCC(=O)N1Cc1ccc([N+](=O)[O-])cc1
MIC (Candida albicans): 2 µg/mL (≈ 6.24 µM)
MIC (Candida parapsilosis): 2 µg/mL (≈ 6.24 µM)
MIC (Pichia kudriavzevii): 2 µg/mL (≈ 6.24 µM)
MIC (Klebsiella oxytoca): > 256 µg/mL
MIC (Candida tropicalis): 128 µg/mL (≈ 400 µM)
MIC (Staphylococcus aureus): > 256 µg/mL
MIC (Staphylococcus warneri): > 256 µg/mL
MIC ([Candida] sake): 8 µg/mL (≈ 25 µM)
MIC [1]: > 256 µg/mL
MIC (Enterococcus faecalis): > 256 µg/mL
MIC (Nakaseomyces glabratus): 2 µg/mL (≈ 6.24 µM)
MIC (Enterobacter sp.): > 256 µg/mL
MIC (Escherichia coli): > 256 µg/mL
MIC (Proteus mirabilis): > 256 µg/mL

C/C(=N\N=C1/SCC(=O)N1Cc1ccc([N+](=O)[O-])cc1)c1ccccc1
MIC (Candida albicans): 4 µg/mL (≈ 10.9 µM)
MIC (Candida parapsilosis): 4 µg/mL (≈ 10.9 µM)
MIC (Pichia kudriavzevii): 8 µg/mL (≈ 21.7 µM)
MIC (Klebsiella oxytoca): > 256 µg/mL
MIC (Candida tropicalis): 2 µg/mL (≈ 5.43 µM)
MIC (Staphylococcus aureus): > 256 µg/mL
MIC (Staphylococcus warneri): > 256 µg/mL
MIC ([Candida] sake): 2 µg/mL (≈ 5.43 µM)
MIC [1]: > 256 µg/mL
MIC (Enterococcus faecalis): > 256 µg/mL
MIC (Nakaseomyces glabratus): 32 µg/mL (≈ 86.9 µM)
MIC (Enterobacter sp.): > 256 µg/mL
MIC (Escherichia coli): > 256 µg/mL
MIC (Proteus mirabilis): > 256 µg/mL

CC1CCC(=N/N=C2\SCC(=O)N2Cc2ccc([N+](=O)[O-])cc2)CC1 (stereo not drawn)
MIC (Candida albicans): 32 µg/mL (≈ 88.8 µM)
MIC (Candida parapsilosis): 8 µg/mL (≈ 22.2 µM)
MIC (Pichia kudriavzevii): 8 µg/mL (≈ 22.2 µM)
MIC (Klebsiella oxytoca): > 256 µg/mL
MIC (Candida tropicalis): 32 µg/mL (≈ 88.8 µM)
MIC (Staphylococcus aureus): > 256 µg/mL
MIC (Staphylococcus warneri): > 256 µg/mL
MIC ([Candida] sake): 4 µg/mL (≈ 11.1 µM)
MIC [1]: > 256 µg/mL
MIC (Enterococcus faecalis): > 256 µg/mL
MIC (Nakaseomyces glabratus): 16 µg/mL (≈ 44.4 µM)
MIC (Enterobacter sp.): > 256 µg/mL
MIC (Escherichia coli): > 256 µg/mL
MIC (Proteus mirabilis): > 256 µg/mL

CCC(CC)=N/N=C1\SCC(=O)N1Cc1ccc([N+](=O)[O-])cc1
MIC (Candida albicans): 2 µg/mL (≈ 5.98 µM)
MIC (Candida parapsilosis): 128 µg/mL (≈ 383 µM)
MIC (Pichia kudriavzevii): 32 µg/mL (≈ 95.7 µM)
MIC (Klebsiella oxytoca): > 256 µg/mL
MIC (Candida tropicalis): 8 µg/mL (≈ 23.9 µM)
MIC (Staphylococcus aureus): > 256 µg/mL
MIC (Staphylococcus warneri): > 256 µg/mL
MIC ([Candida] sake): 2 µg/mL (≈ 5.98 µM)
MIC [1]: > 256 µg/mL
MIC (Enterococcus faecalis): > 256 µg/mL
MIC (Nakaseomyces glabratus): 8 µg/mL (≈ 23.9 µM)
MIC (Enterobacter sp.): > 256 µg/mL
MIC (Escherichia coli): > 256 µg/mL
MIC (Proteus mirabilis): > 256 µg/mL

C/C(=N\N=C1/SCC(=O)N1CN1C(=O)c2ccccc2C1=O)c1cccs1
MIC (Candida albicans): 4 µg/mL (≈ 10 µM)
MIC (Candida parapsilosis): 4 µg/mL (≈ 10 µM)
MIC (Pichia kudriavzevii): 4 µg/mL (≈ 10 µM)
MIC (Klebsiella oxytoca): > 256 µg/mL
MIC (Candida tropicalis): 2 µg/mL (≈ 5.02 µM)
MIC (Staphylococcus aureus): > 256 µg/mL
MIC (Staphylococcus warneri): > 256 µg/mL
MIC ([Candida] sake): 8 µg/mL (≈ 20.1 µM)
MIC [1]: > 256 µg/mL
MIC (Enterococcus faecalis): > 256 µg/mL
MIC (Nakaseomyces glabratus): 32 µg/mL (≈ 80.3 µM)
MIC (Enterobacter sp.): > 256 µg/mL
MIC (Escherichia coli): > 256 µg/mL
MIC (Proteus mirabilis): > 256 µg/mL

C=CCC/C(C)=N/N=C1\SCC(=O)N1CN1C(=O)c2ccccc2C1=O
MIC (Candida albicans): 4 µg/mL (≈ 10.8 µM)
MIC (Candida parapsilosis): 128 µg/mL (≈ 346 µM)
MIC (Pichia kudriavzevii): 32 µg/mL (≈ 86.4 µM)
MIC (Klebsiella oxytoca): > 256 µg/mL
MIC (Candida tropicalis): 4 µg/mL (≈ 10.8 µM)
MIC (Staphylococcus aureus): > 256 µg/mL
MIC (Staphylococcus warneri): > 256 µg/mL
MIC ([Candida] sake): 8 µg/mL (≈ 21.6 µM)
MIC [1]: > 256 µg/mL
MIC (Enterococcus faecalis): > 256 µg/mL
MIC (Nakaseomyces glabratus): 32 µg/mL (≈ 86.4 µM)
MIC (Enterobacter sp.): > 256 µg/mL
MIC (Escherichia coli): > 256 µg/mL
MIC (Proteus mirabilis): > 256 µg/mL
